The source of these data is ChEMBL document CHEMBL6153131, “Rational Design and Optimization of a Potent IDO1 Proteolysis Targeting Chimera (PROTAC)” (J Med Chem, 2025).

The target in experiment [1] is T1, Protein cereblon/Indoleamine 2,3-dioxygenase 1 (Homo sapiens, UniProt P14902+Q96SW2). The experiment can be described thus: PROTAC activity at CRBN/IDO1 in human U87 cells assessed as induction of IDO1 degradation by measuring remaining activity at 3 uM pretreated with IFN-gamma for 24 hrs followed by compound addition and measured after 24 hrs by Western blotting analysis (reference value: 100%). In kind it is cell-based. The procedure, abridged:
(§1)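 U87 cells given an extended dose range of PROTAC for 24 h, then Western blot for IDO1. IFNγ-induced IDO1 levels normalised to untreated samples. n = 3 independent experiments; mean ± SEM.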
In general terms: In western blotting, separated proteins are transferred to a membrane and probed.
Target sequence in this assay (P14902 whole entry, looked up): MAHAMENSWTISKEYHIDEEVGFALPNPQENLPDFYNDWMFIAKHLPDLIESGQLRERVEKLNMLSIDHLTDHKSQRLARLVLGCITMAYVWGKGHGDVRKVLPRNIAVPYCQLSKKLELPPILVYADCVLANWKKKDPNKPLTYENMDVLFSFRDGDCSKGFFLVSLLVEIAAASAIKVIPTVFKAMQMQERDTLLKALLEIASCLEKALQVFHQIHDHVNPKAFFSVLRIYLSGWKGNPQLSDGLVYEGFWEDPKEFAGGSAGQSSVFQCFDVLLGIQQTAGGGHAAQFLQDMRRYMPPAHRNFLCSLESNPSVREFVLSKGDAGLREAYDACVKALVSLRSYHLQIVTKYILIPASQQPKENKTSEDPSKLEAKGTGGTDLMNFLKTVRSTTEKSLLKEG
Target sequence in this assay (Q96SW2 whole entry, looked up): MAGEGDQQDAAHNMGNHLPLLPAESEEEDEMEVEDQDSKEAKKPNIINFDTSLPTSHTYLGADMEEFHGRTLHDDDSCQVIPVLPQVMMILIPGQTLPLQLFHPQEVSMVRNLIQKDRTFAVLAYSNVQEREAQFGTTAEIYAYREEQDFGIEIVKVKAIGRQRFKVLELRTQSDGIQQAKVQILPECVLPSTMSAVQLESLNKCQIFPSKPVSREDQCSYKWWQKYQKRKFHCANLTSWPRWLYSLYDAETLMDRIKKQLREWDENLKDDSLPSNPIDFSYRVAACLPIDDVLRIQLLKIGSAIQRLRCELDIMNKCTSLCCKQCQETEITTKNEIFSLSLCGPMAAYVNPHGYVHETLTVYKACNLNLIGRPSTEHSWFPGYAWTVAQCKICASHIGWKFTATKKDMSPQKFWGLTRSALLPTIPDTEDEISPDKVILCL

Experiment [2] has as its system Kelly. Briefly: Downregulation of ADO protein level in human Kelly cells at 1 uM incubated for 24 hrs by proteomics analysis. In kind it is functional, cell-based.
In experiment [3] the target is T1, Protein cereblon/Indoleamine 2,3-dioxygenase 1. The experiment can be described thus: PROTAC activity at CRBN/IDO1 in human U87 cells assessed as induction of IDO1 degradation by measuring maximum efficacy at 300 nM pretreated with IFN-gamma for 24 hrs followed by compound addition and measured after 24 hrs by Western blotting analysis relative to control. In kind it is cell-based. Summed up: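 IDO1 in U87 cells induced with 50 ng/mL human IFN-γ, then compound given across an extended dose range for 24 h. IDO1 and GAPDH read by Western blot; IDO1 levels normalized to untreated; DC50 from n = 3 independent experiments.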
Target sequence in this assay (P14902 whole entry, looked up): as the sequence (P14902 whole entry, looked up) above
Target sequence in this assay (Q96SW2 whole entry, looked up): as the sequence (Q96SW2 whole entry, looked up) above

Experiment [4] has the same target. The experiment can be described thus: PROTAC activity at CRBN/N-terminal HiBiT-tagged IDO1 (unknown origin) transfected in human U87 cells assessed as induction of IDO1 degradation pretreated with IFN-gamma for 24 hrs followed by compound addition and measured after 24 hrs by Nano-Glo HiBiT assay. Format: cell-based. Summed up:
(§2)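 U87 cells carrying HiBiT knocked in by CRISPR/Cas9 at the IDO1 N-terminus, treated for 24 h. Degradation read as loss of luminescence. DC50 fitted from the lowest concentration up to maximal degradation, excluding hook-effect points; triplicate mean ± SD.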
A general note: The HiBiT peptide binds its large partner to form an active luciferase.
Target sequence in this assay (P14902 whole entry): as the sequence (P14902 whole entry, looked up) above
Target sequence in this assay (Q96SW2 whole entry): as the sequence (Q96SW2 whole entry, looked up) above

Experiment [5] has the same target. The experiment can be described thus: PROTAC activity at CRBN/IDO1 in human U87 cells assessed as induction of IDO1 degradation by measuring remaining activity at 0.03 uM pretreated with IFN-gamma for 24 hrs followed by compound addition and measured after 24 hrs by Western blotting analysis (reference value: 100%). In kind it is cell-based. The procedure, abridged:
as §1
Target sequence in this assay (P14902 whole entry, looked up): as the sequence (P14902 whole entry, looked up) above
Target sequence in this assay (Q96SW2 whole entry, looked up): as the sequence (Q96SW2 whole entry, looked up) above

For experiment [6] the target is unchanged. Briefly: PROTAC activity at CRBN/IDO1 in human U87 cells assessed as induction of IDO1 degradation by measuring remaining activity at 0.001 uM pretreated with IFN-gamma for 24 hrs followed by compound addition and measured after 24 hrs by Western blotting analysis (reference value: 100%). In kind it is cell-based. The procedure, abridged: as §1
Target sequence in this assay (P14902 whole entry, looked up): as the sequence (P14902 whole entry, looked up) above
Target sequence in this assay (Q96SW2 whole entry, looked up): as the sequence (Q96SW2 whole entry, looked up) above
Experiment [7] has the same target. The experiment can be described thus: Binding affinity to CRBN/6His-tagged recombinant IDO1 (unknown origin) assessed as ternary complex formation by measuring half life by Biolayer Interferometry assay. Format: protein assay.
Target sequence in this assay (P14902 whole entry, looked up): as the sequence (P14902 whole entry, looked up) above
Target sequence in this assay (Q96SW2 whole entry, looked up): as the sequence (Q96SW2 whole entry, looked up) above
Experiment [8] shares this target. The experiment can be described thus: PROTAC activity at CRBN/IDO1 in human U87 cells assessed as induction of IDO1 degradation by measuring remaining activity at 0.01 uM pretreated with IFN-gamma for 24 hrs followed by compound addition and measured after 24 hrs by Western blotting analysis (reference value: 100%). In kind it is cell-based. The procedure, abridged:
as §1
Target sequence in this assay (P14902 whole entry, looked up): as the sequence (P14902 whole entry, looked up) above
Target sequence in this assay (Q96SW2 whole entry, looked up): as the sequence (Q96SW2 whole entry, looked up) above

The test system of experiment [9] is Kelly. The experiment can be described thus: Downregulation of CDK8 protein level in human Kelly cells at 1 uM incubated for 24 hrs by proteomics analysis. In kind it is functional, cell-based.
In experiment [10] the test system is Kelly. The experiment can be described thus: Downregulation of EPHX2 protein level in human Kelly cells at 1 uM incubated for 24 hrs by proteomics analysis. Format: functional, cell-based.
Experiment [11] concerns the target T1, Protein cereblon/Indoleamine 2,3-dioxygenase 1. Briefly: PROTAC activity at CRBN/N-terminal HiBiT-tagged IDO1 (unknown origin) transfected in human U87 cells assessed as induction of IDO1 degradation by measuring maximum efficacy pretreated with IFN-gamma for 24 hrs followed by compound addition and measured after 24 hrs by Nano-Glo HiBiT assay relative to control. Format: cell-based. Summed up:
as §2

Experiment [12] deals with Indoleamine 2,3-dioxygenase 1 (Homo sapiens) (UniProt P14902). The experiment can be described thus: Binding affinity to 6His-tagged recombinant IDO1 (unknown origin) assessed as binary complex formation by measuring half life by Biolayer Interferometry assay. (Biolayer interferometry detects binding as a change in optical thickness at a sensor tip.)
Chain of Indoleamine 2,3-dioxygenase 1 (Homo sapiens) (P14902 whole entry, looked up): as the sequence (P14902 whole entry, looked up) above
The target of experiment [13] is T1, Protein cereblon/Indoleamine 2,3-dioxygenase 1. The experiment can be described thus: PROTAC activity at CRBN/IDO1 in human U87 cells assessed as induction of IDO1 degradation by measuring remaining activity at 10 uM pretreated with IFN-gamma for 24 hrs followed by compound addition and measured after 24 hrs by Western blotting analysis (reference value: 100%). In kind it is cell-based. The procedure, abridged:
as §1

Experiment [14] has the same target. The experiment can be described thus: PROTAC activity at CRBN/IDO1 in human U87 cells assessed as induction of IDO1 degradation by measuring remaining activity at 0.1 uM pretreated with IFN-gamma for 24 hrs followed by compound addition and measured after 24 hrs by Western blotting analysis (reference value: 100%). Format: cell-based. The procedure, abridged: as §1

Experiment [15] has the same target. Briefly: PROTAC activity at CRBN/IDO1 in human U87 cells assessed as induction of IDO1 degradation by measuring remaining activity at 1 uM pretreated with IFN-gamma for 24 hrs followed by compound addition and measured after 24 hrs by Western blotting analysis (reference value: 100%). In kind it is cell-based. Summed up: as §1
Experiment [16] shares this target. Briefly: PROTAC activity at CRBN/IDO1 in human U87 cells assessed as induction of IDO1 degradation by measuring remaining activity at 0.003 uM incubated for 24 hrs by Western blotting analysis (reference value: 100%). In kind it is cell-based.
The target is the same in experiment [17]. Briefly: PROTAC activity at CRBN/IDO1 in human U87 cells assessed as induction of IDO1 degradation by measuring remaining activity at 0.3 uM pretreated with IFN-gamma for 24 hrs followed by compound addition and measured after 24 hrs by Western blotting analysis (reference value: 100%). Format: cell-based. The procedure, abridged:
as §1

In experiment [18] the test system is Kelly. The experiment can be described thus: Downregulation of SALL4 protein level in human Kelly cells at 1 uM incubated for 24 hrs by proteomics analysis. Format: functional, cell-based.
Experiment [19] deals with U-87MG ATCC. The experiment can be described thus: Inhibition of kynurenine production in human U87 cells […] and measured after 24 hrs by Ehrlich's reagent based analysis. Conditions: dose 0.001-10 µM. Format: functional, cell-based. The procedure, abridged: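 U87 cells plated, then 24 h later given compound with 50 ng/mL IFN-γ for a total of 24 h. Supernatant kynurenine measured with Ehrlich's reagent; cells without IFN-γ as control; mean ± SEM, Tukey's test.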

For experiment [20], the system named is U-87MG ATCC. Briefly: Inhibition of kynurenine production in human U87 cells at 25 nM pretreated with IFN-gamma for 24 hrs followed by compound addition and measured after 24 hrs by Ehrlich's reagent based analysis. Format: functional, cell-based.
Experiment [21] has as its target T1, Protein cereblon/Indoleamine 2,3-dioxygenase 1. Briefly: PROTAC activity at CRBN/IDO1 in human U87 cells assessed as induction of IDO1 degradation by measuring remaining activity at 25 nM pretreated with IFN-gamma for 24 hrs followed by compound addition and measured after 24 hrs by Western blotting analysis (reference value: 100%). Format: cell-based.
For experiment [22] the target is unchanged. Briefly: PROTAC activity at CRBN/IDO1 in human U87 cells overexpressing GFP-fused IDO1 assessed as induction of IDO1 degradation at 100 nM pretreated with IFN-gamma for 24 hrs followed by compound addition and measured after 24 hrs by Western blotting analysis. In kind it is cell-based.
The target is the same in experiment [23]. The experiment can be described thus: PROTAC activity at CRBN/IDO1 in human PDX-38 cells assessed as induction of IDO1 degradation at 100 nM pretreated with IFN-gamma for 24 hrs followed by compound addition and measured after 24 hrs by Western blotting analysis. Format: cell-based.
The target is the same in experiment [24]. Briefly: PROTAC activity at CRBN/IDO1 in human PC-3 cells assessed as induction of IDO1 degradation at 100 nM pretreated with IFN-gamma for 24 hrs followed by compound addition and measured after 24 hrs by Western blotting analysis. Format: cell-based.
Experiment [25] shares this target. The experiment can be described thus: PROTAC activity at CRBN/IDO1 in human PDX-6 cells assessed as induction of IDO1 degradation at 100 nM pretreated with IFN-gamma for 24 hrs followed by compound addition and measured after 24 hrs by Western blotting analysis. Format: cell-based.
The target is the same in experiment [26]. Briefly: PROTAC activity at CRBN/IDO1 in human SK-OV-3 cells assessed as induction of IDO1 degradation at 100 nM pretreated with IFN-gamma for 24 hrs followed by compound addition and measured after 24 hrs by Western blotting analysis. In kind it is cell-based.
For experiment [27] the target is unchanged. Briefly: PROTAC activity at CRBN/IDO1 in human U87 cells assessed as induction of IDO1 degradation by measuring remaining activity at 50 nM pretreated with IFN-gamma for 24 hrs followed by compound addition and measured after 24 hrs by Western blotting analysis (reference value: 100%). Format: cell-based.
Experiment [28] has the same target. Briefly: PROTAC activity at CRBN/IDO1 in human U87 cells assessed as induction of IDO1 degradation by measuring remaining activity at 100 nM pretreated with IFN-gamma for 24 hrs followed by compound addition and measured after 24 hrs by Western blotting analysis (reference value: 100%). In kind it is cell-based.
For experiment [29] the target is unchanged. Briefly: PROTAC activity at CRBN/IDO1 in human KNS-42 cells assessed as induction of IDO1 degradation at 100 nM pretreated with IFN-gamma for 24 hrs followed by compound addition and measured after 24 hrs by Western blotting analysis. In kind it is cell-based.
Experiment [30] shares this target. The experiment can be described thus: PROTAC activity at CRBN/IDO1 in human MDA-MB-231 cells assessed as induction of IDO1 degradation at 100 nM pretreated with IFN-gamma for 24 hrs followed by compound addition and measured after 24 hrs by Western blotting analysis. In kind it is cell-based.
Experiment [31] has the same target. The experiment can be described thus: PROTAC activity at CRBN/IDO1 in human SW1990 cells assessed as induction of IDO1 degradation at 100 nM pretreated with IFN-gamma for 24 hrs followed by compound addition and measured after 24 hrs by Western blotting analysis. In kind it is cell-based.
The target of experiment [32] is Protein cereblon (Homo sapiens, UniProt Q96SW2). The experiment can be described thus: Binding affinity to CRBN (unknown origin) assessed as dissociation constant by Biolayer Interferometry assay.
Chain of Protein cereblon (Q96SW2 whole entry): as the sequence (Q96SW2 whole entry, looked up) above

Activity calls are given as the source filed them. The calls are words filed in the database; no cut-off is given here.

The term Emax denotes the size of the effect at its maximum, as opposed to the concentration needed. Usually DC50 stands for the concentration giving 50% degradation. With `C[C@@H](C(=O)Nc1cccc(OC2CCN(C(=O)CN3CCC(CN4CCN(c5ccc6c(c5)C(=O)N(C5CCC(=O)NC5=O)C6=O)CC4)CC3)CC2)c1)[C@H]1CC[C@@H](c2ccnc3ccc(F)cc32)CC1` (stereo partly drawn), the Activity in [1] turned out to be 57%; in experiment [5], 71%; in [6], 93%; in experiment [8] it was 84%; in [13], 93%; in [14] it was 47%. For the same compound, the values for the Activity in experiment [15], in experiment [16] and in [17] were 37%, 88% and 32%, respectively. The result in experiment [2], in experiment [9], in [10] and in experiment [18] was Active. In addition, the values for the maximal response (Emax) in experiment [3] and in [11] were 68% and 67%, respectively. In experiment [4], the DC50 is 20 nM. Besides, the T1/2 in experiment [7] is 4.27 min; in [12], 0.883 min. Also, the inhibition result in [19] is “Dose-dependent-effect”.

In the case of `C[C@@H](C(=O)Nc1ccc(Cl)cc1)[C@H]1CC[C@@H](c2ccnc3ccc(F)cc32)CC1`, the inhibition entry in experiment [20] was “Active”.

Consider `C[C@@H](C(=O)Nc1cccc(OC2CCN(C(=O)CN3CCC(N4CCN(c5ccc6c(c5)C(=O)N(C5CCC(=O)N(C)C5=O)C6=O)CC4)CC3)CC2)c1)[C@H]1CC[C@@H](c2ccnc3ccc(F)cc32)CC1` (stereo partly drawn), for which the Activity in experiment [21] came to 99%; in [27], 125%; in [28], 162%. The DC50 in experiment [4] was over 10000 nM. The outcome in [22], in experiment [23], in [24], in experiment [25], in [26] and in [29] was inactive. Also, the outcome in experiment [30] and in experiment [31] was inactive. Besides, in experiment [11], the Emax is under 10%.

As usually defined, the Kd is a measure of binding affinity in units of concentration. For `C[C@@H](C(=O)Nc1ccc(OC2CCN(C(=O)CCOCCOCCNc3cccc4c3C(=O)N(C3CCC(=O)NC3=O)C4=O)CC2)cc1)[C@H]1CC[C@@H](c2ccnc3ccc(F)cc32)CC1` (stereo partly drawn), the Kd in experiment [32] stood at 290 nM. Besides, in [4], the half-maximal degradation concentration (DC50) stood at 430 nM. The maximum response (Emax) in experiment [11] worked out at 79%.

Turning to `C[C@@H](C(=O)Nc1cccc(OC2CCN(C(=O)CN3CCN(c4ccc5c(c4)C(=O)N(C4CCC(=O)NC4=O)C5=O)CC3)CC2)c1)[C@H]1CC[C@@H](c2ccnc3ccc(F)cc32)CC1` (stereo partly drawn), the DC50 in experiment [4] was over 10000 nM. In experiment [11], the maximum response (Emax) is under 10%.
